Molecules are shown by their SMILES.

For assay [1], the target named is T1, Adrenergic receptor alpha-1 (Rattus norvegicus, UniProt P15823+P23944+P43140).
T1 sequence (P15823 whole entry): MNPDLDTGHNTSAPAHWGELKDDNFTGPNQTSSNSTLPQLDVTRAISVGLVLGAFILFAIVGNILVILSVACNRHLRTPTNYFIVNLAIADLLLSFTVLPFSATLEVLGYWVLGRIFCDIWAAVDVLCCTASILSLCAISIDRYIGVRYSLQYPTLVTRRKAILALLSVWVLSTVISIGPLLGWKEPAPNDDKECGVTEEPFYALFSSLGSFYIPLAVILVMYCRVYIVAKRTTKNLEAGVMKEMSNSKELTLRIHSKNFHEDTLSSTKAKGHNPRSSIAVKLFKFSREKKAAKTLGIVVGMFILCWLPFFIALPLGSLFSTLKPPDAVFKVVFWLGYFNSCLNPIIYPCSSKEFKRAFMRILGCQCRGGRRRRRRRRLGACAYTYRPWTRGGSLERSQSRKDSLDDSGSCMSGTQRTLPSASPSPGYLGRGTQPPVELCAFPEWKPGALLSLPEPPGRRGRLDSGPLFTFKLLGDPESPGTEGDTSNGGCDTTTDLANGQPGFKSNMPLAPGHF
T1 sequence (P23944 whole entry): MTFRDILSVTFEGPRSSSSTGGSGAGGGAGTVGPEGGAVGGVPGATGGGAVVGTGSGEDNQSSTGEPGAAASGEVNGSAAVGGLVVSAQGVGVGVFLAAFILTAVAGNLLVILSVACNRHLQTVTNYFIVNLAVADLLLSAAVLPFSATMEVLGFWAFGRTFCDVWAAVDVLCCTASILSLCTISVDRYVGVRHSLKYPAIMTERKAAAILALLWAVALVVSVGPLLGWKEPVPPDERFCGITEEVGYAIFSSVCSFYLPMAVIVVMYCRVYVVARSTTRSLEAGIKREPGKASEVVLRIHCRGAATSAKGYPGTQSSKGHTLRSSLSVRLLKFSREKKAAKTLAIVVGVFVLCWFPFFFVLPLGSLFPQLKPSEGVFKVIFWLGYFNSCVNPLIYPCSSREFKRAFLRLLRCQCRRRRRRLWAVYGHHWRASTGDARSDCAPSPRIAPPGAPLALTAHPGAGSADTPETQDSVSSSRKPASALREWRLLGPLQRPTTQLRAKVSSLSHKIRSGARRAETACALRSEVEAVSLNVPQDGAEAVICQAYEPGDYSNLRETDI
T1 sequence (P43140 whole entry): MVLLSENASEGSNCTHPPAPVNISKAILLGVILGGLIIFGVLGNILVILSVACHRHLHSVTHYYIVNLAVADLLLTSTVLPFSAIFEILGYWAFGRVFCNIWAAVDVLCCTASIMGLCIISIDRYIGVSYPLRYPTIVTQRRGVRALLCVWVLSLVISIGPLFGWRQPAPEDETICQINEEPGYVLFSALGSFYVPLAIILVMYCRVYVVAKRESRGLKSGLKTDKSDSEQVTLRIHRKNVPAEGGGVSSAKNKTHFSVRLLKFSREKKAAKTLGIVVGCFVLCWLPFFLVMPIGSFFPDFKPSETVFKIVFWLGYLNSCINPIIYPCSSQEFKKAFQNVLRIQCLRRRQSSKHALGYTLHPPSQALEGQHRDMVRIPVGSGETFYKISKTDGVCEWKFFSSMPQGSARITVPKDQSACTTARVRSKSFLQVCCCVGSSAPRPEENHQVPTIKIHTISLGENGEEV
Kind of assay: Binding affinity towards Alpha-1 adrenergic receptor using prazosin as a radioligand in rat cortex. A digest of the protocol: (§1)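 Rat tissue membranes, competition against radioligand at 23 °C. Nonspecific binding: 5-HT for 5-HT1A (30 min), (+)-butaclamol for D2 (60 min), phentolamine for α1 (30 min). Tris HCl 50 mM pH 7.4 buffers. Filtration through glass-fibre filters, then scintillation counting. Run in triplicate; IC50 by nonlinear regression; Ki by Cheng–Prusoff; mean pKi of three determinations.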

For assay [2], the system named is Rattus norvegicus. Kind of assay: Effective intraperitoneal dose in vivo in rat after 60 mins to induce lower lip retraction. Particulars: ip, 1 h. Format: functional. A digest of the protocol:
(§2)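 Observed in 10 min windows centred 15 and 60 min post-dose, 10 s each minute, scoring lower lip retraction present or absent (0–10).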

In assay [3] the test system is Rattus norvegicus. Kind of assay: Induction of lower lip retraction in rat 60 min after administration, effective peroral dose determined in vivo. The assay is classed as functional. As to conditions: po, 1 h. The procedure, abridged: as §2
The test system of assay [4] is Rattus norvegicus. In words: Effective intraperitoneal dose in vivo in rat after 15 mins to induce lower lip retraction. The assay is classed as functional. As to conditions: ip, 0.25 h. The procedure, abridged: as §2
For assay [5], the species on record is Rattus norvegicus. In words: Maximum inhibition of immobility in the rat.(Expressed as percentage of immobility observed in vehicle controls). Format: functional. A digest of the protocol:
(§3)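 Rat forced swim: 15 min pre-swim in 17 cm water at 25 °C, then 5 min test 24 h later with blind scoring of immobility. Oral dosing (10 mL/kg) 60 min before the test, n = 10 per dose. Inhibition is the difference in median immobility from vehicle controls, as % of the control median.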

For assay [6], the species on record is Rattus norvegicus. Kind of assay: Potency to produce a significant inhibition of immobility in the rat. The assay is classed as functional. The procedure, abridged: (§4)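 Rat forced swim, 5 min test 24 h after a 15 min pre-swim, with oral dose (10 mL/kg) 60 min before the test, n = 10 per dose. Significant response: immobility <138 s, a value seen in <5% of vehicle controls. ED50 by linear interpolation of % responders.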

Assay [7] has as its target T2, 5-hydroxytryptamine receptor 1A (Homo sapiens, UniProt P08908).
T2 sequence (P08908 whole entry): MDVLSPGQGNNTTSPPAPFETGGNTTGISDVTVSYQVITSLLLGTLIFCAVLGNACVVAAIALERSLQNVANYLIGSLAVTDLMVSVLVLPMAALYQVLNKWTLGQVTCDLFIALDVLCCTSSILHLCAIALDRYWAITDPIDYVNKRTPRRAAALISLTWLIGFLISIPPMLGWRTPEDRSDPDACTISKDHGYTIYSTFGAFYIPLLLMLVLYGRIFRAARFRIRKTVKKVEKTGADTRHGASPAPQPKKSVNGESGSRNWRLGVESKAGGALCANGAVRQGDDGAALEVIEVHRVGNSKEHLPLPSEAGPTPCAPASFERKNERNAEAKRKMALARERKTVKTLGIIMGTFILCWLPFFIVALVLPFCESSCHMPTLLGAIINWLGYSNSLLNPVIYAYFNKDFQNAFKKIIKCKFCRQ
Kind of assay: In vitro effective concentration required to inhibit forskolin-stimulated cAMP levels in HA7 cells expressing human 5-HT1A receptor. The assay is classed as functional, cell-based. A digest of the protocol: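 HeLa HA7 cells stably expressing human 5-HT1A, at 80–90% confluency, antibiotic-free for 24 h. Preincubated 10 min at RT in DMEM/10 mM Hepes, then drug at 0.1 nM–100 µM with 100 µM forskolin and 100 µM IBMX for 10 min at RT. Stopped with 0.1 N HCl; cAMP by radioimmunoassay as % of forskolin control; pEC50.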
For orientation: Cyclic AMP is a second messenger, typically raised through Gs and lowered through Gi signalling.

The species entered for assay [8] is Rattus norvegicus. In words: Potency to produce a significant inhibition of immobility in rat. The assay is classed as functional. The procedure, abridged:
as §4

The species named for assay [9] is Rattus norvegicus. In words: Maximum inhibition of immobility in the rat (Expressed as percentage of immobility observed in vehicle controls). The assay is classed as functional. The procedure, abridged:
as §3

Assay [10] concerns the target T3, 5-hydroxytryptamine receptor 1A (Rattus norvegicus, UniProt P19327).
T3 sequence (P19327 whole entry): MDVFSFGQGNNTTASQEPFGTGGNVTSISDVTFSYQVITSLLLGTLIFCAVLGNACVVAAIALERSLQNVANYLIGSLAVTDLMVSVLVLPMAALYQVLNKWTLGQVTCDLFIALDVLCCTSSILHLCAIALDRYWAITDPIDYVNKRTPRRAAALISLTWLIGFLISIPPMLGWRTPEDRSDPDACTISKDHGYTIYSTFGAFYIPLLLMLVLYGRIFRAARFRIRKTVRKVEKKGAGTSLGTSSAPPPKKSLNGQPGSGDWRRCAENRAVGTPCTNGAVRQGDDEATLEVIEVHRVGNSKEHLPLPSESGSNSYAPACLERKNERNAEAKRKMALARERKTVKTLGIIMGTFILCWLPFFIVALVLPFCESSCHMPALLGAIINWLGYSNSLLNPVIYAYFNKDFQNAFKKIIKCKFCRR
In words: Binding affinity towards 5-hydroxytryptamine 1A receptor in rat cortex using [3H]8-OH-DPAT as a radioligand. A digest of the protocol:
as §1

The target of assay [11] is D(2) dopamine receptor (Rattus norvegicus, UniProt P61169). Kind of assay: Binding affinity towards Dopamine receptor D2 in rat striatum using YM-09151-2 as a radioligand. Format: tissue-based. The procedure, abridged: as §1
Sequence of D(2) dopamine receptor (P61169 whole entry): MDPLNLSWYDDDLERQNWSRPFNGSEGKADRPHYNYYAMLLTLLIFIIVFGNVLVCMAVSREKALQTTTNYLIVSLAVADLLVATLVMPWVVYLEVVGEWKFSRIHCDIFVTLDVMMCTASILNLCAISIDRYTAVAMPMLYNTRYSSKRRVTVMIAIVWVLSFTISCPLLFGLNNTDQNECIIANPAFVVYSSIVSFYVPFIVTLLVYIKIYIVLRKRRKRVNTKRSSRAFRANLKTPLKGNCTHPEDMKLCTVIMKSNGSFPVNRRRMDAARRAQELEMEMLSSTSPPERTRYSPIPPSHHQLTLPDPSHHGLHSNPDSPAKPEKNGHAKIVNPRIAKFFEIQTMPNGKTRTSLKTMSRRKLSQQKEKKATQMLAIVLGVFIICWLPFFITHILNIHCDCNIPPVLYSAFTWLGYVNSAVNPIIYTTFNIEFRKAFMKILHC
Assay [12] deals with Rattus norvegicus. Kind of assay: Effective dose in vivo in rat to induce lower lip retraction. The assay is classed as functional. The procedure, abridged: as §2
Assay [13] is filed under the species Rattus norvegicus. In words: Potency to produce a significant inhibition of immobility in the rat. Format: functional. The procedure, abridged: as §4

For `CN(C)c1cccc(CNCC2(F)CCN(C(=O)c3ccc(F)c(Cl)c3)CC2)n1`, in [1], the “Log Ki” value is on record as -6.68. For the same compound, the ED50 amounted to 0.11 mg/kg in assay [2], 0.16 mg/kg in assay [3], 0.29 mg/kg in assay [4] and 0.16 mg/kg in assay [6]. For the same compound, the Inhibition in [5] is recorded as more than 80%. The compound also showed an EC50 in [7] of 3.63 nM.
As for `O=C(c1ccc(F)c(Cl)c1)N1CCC(F)(CNCc2cccc(-c3ccco3)n2)CC1`, the “Log Ki” value in [1] is reported as -6.12. For the same compound, the ED50 in [8] is 0.09 mg/kg; in [2], 0.11 mg/kg; in assay [3], 0.32 mg/kg; in [4], 0.08 mg/kg. Moreover, a half-maximal response in assay [7] (EC50) required 3.47 nM. Also, the Inhibition in [9] is more than 80%.
For `O=C(c1ccc(Cl)c(Cl)c1)N1CCC(F)(CNCc2cccc(-c3ccco3)n2)CC1`, in [1], the “Log Ki” value is given as -6.39. Further, the median effective dose (ED50) came to 0.23 mg/kg in assay [2], 0.32 mg/kg in [3] and 0.16 mg/kg in [4]. Besides, the Ki in assay [10] was 1.05 nM; in assay [11], 1200 nM. In assay [7], this compound had an EC50 of 2.63 nM.
In assay [10], `O=C(c1ccc(Cl)c(Cl)c1)N1CCC(F)(CNCc2cccc(-n3cccn3)n2)CC1` had a Ki of 0.204 nM. In assay [7], this compound gave an EC50 of 28.2 nM. The compound also came in with an ED50 in assay [12] of 1.3 mg/kg.
Regarding `CNc1nc(CNCC2(F)CCN(C(=O)c3ccc(F)c(Cl)c3)CC2)ccc1C`, the results for the ED50 in assay [13], in [3] and in assay [4] were 0.05 mg/kg, 0.08 mg/kg and 0.02 mg/kg, respectively. Also, in [5], the Inhibition is more than 80%. In [7], this compound had an EC50 of 2.14 nM.
In the case of `O=C(c1ccc(Cl)c(Cl)c1)N1CCC(F)(CNCc2cccc(-c3cc[nH]n3)n2)CC1`, the “Log Ki” value in [1] is recorded as -6.1. In addition, the ED50 in [2] is 0.32 mg/kg; in [3], 1.3 mg/kg; in [4], 0.32 mg/kg. In addition, the Ki in [10] was 0.302 nM; in [11], 4070 nM. It took 1.12 nM to reach a half-maximal effect in [7] (EC50).
In turn, `CN(C)CCCN1c2ccccc2CCc2ccccc21` [IMIPRAMINE] yielded an ED50 in assay [8] of 80 mg/kg. In [9], the Inhibition turned out to be 31%.

Usually ED50 stands for the midpoint of the dose-response relation. The low end stands for an effect at a small dose, the high end for a need for a large dose. What is called Inhibition is the relative decrease from the control value, in per cent. High values mean strong suppression, low ones little suppression. In general, EC50 refers to the concentration that produces a half-maximal response. Read a high EC50 as weaker potency. One may read the Ki as the equilibrium dissociation constant of an inhibitor or competing ligand from its target. A higher Ki goes with lower affinity.

(Values after ChEMBL document CHEMBL1132173, “Novel derivatives of 2-pyridinemethylamine as selective, potent, and orally active agonists at 5-HT1A receptors” (J Med Chem, 1999).)
